Source: ChEMBL document CHEMBL4261510, “Synthesis of novel inhibitors of α-amylase based on the thiazolidine-4-one skeleton containing a pyrazole moiety and their configurational studies” (Medchemcomm, 2017)

What was measured:
[1] = biological target: Alpha amylase (Homo sapiens) (UniProt P0DUB6); test: Inhibition of human alpha-amylase at 50 ug/ml using starch as substrate preincubated for 30 mins by 3,5-dinitrosalicylic acid color reagent based assay relative to control
Summary of the method: (§1)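 Test samples were prepared as a DMSO stock of 10 mg/10 mL and assayed at 50, 100 and 200 μg mL–1. Enzyme was at 1 unit per mL in 20 mM sodium phosphate, pH 6.9. Sample and enzyme were incubated 30 min at 25 °C. DNSA colour reagent was added, then heated 15 min at 85 °C and read at 595 nm. Soluble potato starch (0.5–1% w/v) was the substrate. Inhibition % was taken against a DMSO control, with blanks correcting background.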

[2] = biological target: Alpha amylase (Homo sapiens) (UniProt P0DUB6); test: Inhibition of human alpha-amylase at 200 ug/ml using starch as substrate preincubated for 30 mins by 3,5-dinitrosalicylic acid color reagent based assay relative to control; summary of the method: as §1
[3] = biological target: Alpha amylase (Homo sapiens) (UniProt P0DUB6); test: Inhibition of human alpha-amylase at 100 ug/ml using starch as substrate preincubated for 30 mins by 3,5-dinitrosalicylic acid color reagent based assay relative to control; summary of the method: as §1

Chain of Alpha amylase (Homo sapiens) (P0DUB6 whole entry, looked up): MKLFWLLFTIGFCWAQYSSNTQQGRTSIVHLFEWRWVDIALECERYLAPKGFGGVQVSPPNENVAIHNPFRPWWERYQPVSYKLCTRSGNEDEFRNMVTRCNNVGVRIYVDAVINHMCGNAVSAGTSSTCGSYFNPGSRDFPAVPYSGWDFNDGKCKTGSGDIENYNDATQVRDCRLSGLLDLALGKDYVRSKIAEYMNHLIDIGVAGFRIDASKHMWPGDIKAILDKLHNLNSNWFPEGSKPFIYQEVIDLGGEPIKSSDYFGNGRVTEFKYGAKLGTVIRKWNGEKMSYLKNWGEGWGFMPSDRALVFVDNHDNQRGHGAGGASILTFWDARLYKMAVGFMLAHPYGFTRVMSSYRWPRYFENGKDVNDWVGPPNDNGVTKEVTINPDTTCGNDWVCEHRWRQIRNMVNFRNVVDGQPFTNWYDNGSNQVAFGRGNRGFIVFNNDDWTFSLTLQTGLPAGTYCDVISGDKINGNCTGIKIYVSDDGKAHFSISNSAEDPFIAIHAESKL

inhibition [1] [%]	inhibition [2] [%]	inhibition [3] [%]	SMILES
77.1	78	81.6	Cc1ccc(/N=C2/NC(=O)/C(=C/c3cn(-c4ccccc4)nc3-c3ccc(F)cc3)S2)cc1
79.2	84	83.7	Cc1ccc(/N=C2/NC(=O)/C(=C/c3cn(-c4ccccc4)nc3-c3ccc(C)cc3)S2)cc1
65.1	58	88.2	Cc1ccc(/N=C2/NC(=O)/C(=C/c3cn(-c4ccccc4)nc3-c3ccc([N+](=O)[O-])cc3)S2)cc1
48.6	63.7	53.8	C[C@H]1O[C@H](O[C@H]2[C@H](O)[C@@H](O)[C@@H](O[C@H]3[C@H](O)[C@@H](O)C(O)O[C@@H]3CO)O[C@@H]2CO)[C@H](O)[C@@H](O)[C@@H]1N[C@H]1C=C(CO)[C@@H](O)[C@H](O)[C@H]1O (some centres undefined)
50.9	75	81.1	Cc1ccc(/N=C2/NC(=O)/C(=C/c3cn(-c4ccccc4)nc3-c3ccc(Cl)cc3)S2)cc1
52.1	97.4	72.9	Cc1ccc(/N=C2/NC(=O)/C(=C/c3cn(-c4ccccc4)nc3-c3ccc(Br)cc3)S2)cc1
75.9	92.2	90	COc1ccc(-c2nn(-c3ccccc3)cc2/C=C2\S/C(=N\c3ccc(C)cc3)NC2=O)cc1
48.1	84.3	81.6	Cc1ccc(/N=C2/NC(=O)/C(=C/c3cn(-c4ccccc4)nc3-c3ccccc3)S2)cc1
